Consider 13 compounds from ChEMBL document CHEMBL1121584, “Soft drugs. 3. A new class of anticholinergic agents” (J Med Chem, 1980).

The species entered for series [1] is Cavia porcellus. Nature of the series: Anticholinergic activity was measured by the guinea pig ileum test; c = NA means no activity found at the doses used. It counts as functional. The essentials:
(§1)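 Guinea pig whole ileum strips in McEwan's solution, gassed with O2/CO2 95:5, 37 °C organ bath, 1 g tension. Cumulative acetylcholine concentration-response curves were run to constancy, then repeated after 15–20 min equilibration with increasing antagonist concentrations. Mean curves gave dose ratios, from which competitive antagonism and pA2 were derived.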

Series [2] in a line: Cholinergic potency was expressed in terms of relative activity vs acetylcholine. The class given is functional.
For series [3], the species on record is Cavia porcellus. Put plainly: Anticholinergic activity was measured by the guinea pig ileum test. It counts as functional. To be noted: Cavia porcellus, Ileum; read-out: pA2 (converted). An outline of the steps:
as §1

The species named for series [4] is Cavia porcellus. Put plainly: Antihistamine activity was measured by the guinea pig ileum test. The conditions noted are these: Cavia porcellus, Ileum; read-out: pA2 (converted). The class given is functional. The essentials:
(§2)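 Guinea pig ileum strips, McEwan's solution, Carbogen, 37 °C, 1 g tension. Cumulative histamine concentration-response curves were recorded before and after 15–20 min equilibration with rising antagonist concentrations. pA2 came from dose ratios of mean curves.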

Series [5] is described as follows: Half life period was measured at 7.4 pH from d[quant]/dt. The class given is ADME. The conditions noted are these: pH 7.4. The essentials: (§3)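 Chemical hydrolysis in 0.5 M potassium phosphate, pH 7.4, 37 °C. Rate was followed by appearance of the acid product or loss of the quaternary salt. Where salt contained amine hydrochloride, initial concentration was taken from final acid after complete hydrolysis. Half-life was estimated from both where resolved.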

A short description of series [6]: Half life period was measured at 7.4 pH from d[acid]/dt. It counts as ADME. The conditions noted are these: pH 7.4. The essentials:
as §3

The species entered for series [7] is Cavia porcellus. Put plainly: Antihistamine activity was measured by the guinea pig ileum test; c = NA means no activity found at the doses used. The class given is functional. The essentials: as §2
Series [8] can be described thus: Cholinergic potency was expressed in terms of relative activity vs acetylcholine; c = NA means no activity found at the doses used. It counts as functional.
Series [9] can be described thus: The hydrolytic kinetics expressed as Kobs was measured at 7.4 pH at 37 degree C. The class given is ADME. The conditions noted are these: pH 7.4. An outline of the steps: as §3
Series [10] is described as follows: Half life period was measured at 37 degree C in dog plasma from d[quant]/dt. It counts as ADME, Canis lupus familiaris. An outline of the steps: (§4)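 Fresh dog blood was centrifuged and the upper layer filtered through 0.8 and 0.2 µm membranes. 2 mL plasma samples with gentisic acid internal standard were incubated. 5 µL aliquots taken at intervals were assayed against acid standard curves in methanol. Rates came from acid appearance or quaternary salt loss.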

For a further series, the species on record is Canis familiaris. Put plainly: The hydrolytic kinetics expressed as Kobs was measured in dog plasma at 37 degree C. It counts as ADME, Canis lupus familiaris. The essentials:
as §4

For series [11], the species on record is Cavia porcellus. Nature of the series: Anticholinergic activity was measured by the guinea pig ileum test; NA means no activity found at the doses used. It counts as functional. The essentials:
as §1

Series [12] in a line: Cholinergic potency was expressed in terms of relative activity vs acetylcholine; NA means no activity found at the doses used. The class given is functional.
The species named for series [13] is Sus scrofa. Put plainly: Half life period was measured at 37 degree C in […] from d[acid]/dt. The class given is ADME. The conditions noted are these: pig, in vitro; in the assay text read “esterase” for “plasma”. The essentials:
(§5)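 Hog liver carboxylesterase (EC 3.1.1.1), 2.4 units, with substrate at 5.6×10^-3 mol L-1 in 0.5 M potassium phosphate pH 7.4 containing gentisate internal standard, 37 °C. Rate was taken from acid formation.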

For series [14], the species on record is Sus scrofa. Put plainly: The hydrolytic kinetics expressed as Kobs was measured in […] at 37 degree C. The class given is ADME. To be noted: pig. An outline of the steps: as §5

Usually half-life stands for the time in which the quantity being followed falls by half. A low value points to rapid decline.

Turning to `CCC(C)C(=O)OC[N+]12CCC(CC1)C(OC(C)=O)C2` (configuration not stated), in the series listed under Cavia porcellus [1], the pA2 entry was “No activity”. For the same compound, the Activity in series [2] is 1.

As for `C[N+]1(COC(=O)C23CC4CC(CC(C4)C2)C3)CCCC1`, the Kb in the series filed under Cavia porcellus [3] is 126 nM.

For `Cn1cc[n+](COC(=O)C(c2ccccc2)C2CCCC2)c1` (configuration not stated), the figures for the Kb in the series listed under Cavia porcellus [4] and in the series listed under Cavia porcellus [3] were 501 nM and 15.8 nM, respectively.

For `CCC(C(=O)OC[n+]1ccn(C)c1)c1ccccc1.[Cl-]` (configuration not stated), the Kb in the series filed under Cavia porcellus [4] and in the series listed under Cavia porcellus [3] was 1260 nM in each case. Also, the half-life in series [5] was 6 h; in [6], 5.7 h.

On to `CC[N+](CC)(CC)COC(=O)C(c1ccccc1)C1CCCC1` (configuration not stated), for which the pA2 result in the series filed under Cavia porcellus [7] was “No activity”. Besides, the Activity result in [8] is “No activity”.

Regarding `CCC(C)C(=O)OC[N+]1(C)CCCC1C` (configuration not stated), the Kb in the series listed under Cavia porcellus [3] is 12600 nM. In addition, the Activity entry in series [8] is “No activity”.

For the compound `CC[N+](CC)(COC(=O)C(C)(C)C)CC(=O)Nc1c(C)cccc1C`, the pA2 entry in the series filed under Cavia porcellus [1] was “No activity”. This compound also displayed an Activity in series [2] of 1.

Turning to `CCC(C)C(=O)OC[N+]1(C)CCCC1` (configuration not stated), in the series filed under Cavia porcellus [4], the Kb was 2510 nM. Moreover, the pA2 entry in the series listed under Cavia porcellus [1] is “No activity”.

In [6], `CC[N+](CC)(CC)COC(=O)C1(c2ccccc2)CC1.[Cl-]` showed a half-life of 21 h. Moreover, the pA2 result in the series listed under Cavia porcellus [1] is “No activity”. For the same compound, in series [9], the K obs was determined as 0.00055 min⁻¹.

For `C[N+]1(COC(=O)Cc2ccccc2)CCOCC1.[Cl-]`, the half-life in [10] was 4 h; in series [6], 8 h. In the series listed under Canis familiaris, this compound had a K obs of 1.73 min⁻¹.

As for `C[N+]1(C2OC(=O)c3ccccc32)CCCC1` (configuration not stated), the pA2 result in the series listed under Cavia porcellus [11] was “No activity”. Further, the Activity result in series [12] was “No activity”.

Regarding `CCC(C(=O)OC[N+](CC)(CC)CC)c1ccccc1.[Cl-]` (configuration not stated), the Kb was 316 nM in the series listed under Cavia porcellus [4] and 251 nM in the series listed under Cavia porcellus [3]. The same compound gave a T1/2 in the series filed under Sus scrofa [13] of 2.1 h. The half-life is 2.5 h in series [5], 1.4 h in [10] and 2.6 h in [6]. Moreover, the K obs in the series listed under Canis familiaris is 0.00815 min⁻¹; in the series filed under Sus scrofa [14], 0.00542 min⁻¹.

On to `C[N+]1(COC(=O)C2(c3ccccc3)CCCC2)CCCC1.[Cl-]`, for which the pA2 result in the series filed under Cavia porcellus [7] was “No activity”. For the same compound, in the series listed under Cavia porcellus [3], the Kb is 50.1 nM. Also, the half-life in [6] is 64 h. Moreover, the K obs in series [9] stood at 0.000181 min⁻¹.
